From PubChem BioAssay
Rows were chosen to be rich in hits. Some 2.7% of all compounds tested hit in one or more screens of this group.
ARFGAP1 inhibitor: inhibits rat ARF GTPase activating protein 1. Q62848. inhibition, % at 16.5 µM. Arfgap1-stimulated ARF1 GTP hydrolysis, GDP FP detection. 0.26% of 360,000 active;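 active = inhibition above a per-plate limit, mean inhibition of low control wells plus 3 SD, cut at about 25% in these data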;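 note: 0% = DMSO wells with enzyme and 100% = wells lacking Arfgap1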
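material = rat Arfgap1 catalytic domain, aa 1-136 | also added = human ARF1(Δ1-17)-GTP substrate | compound dosing = one concentration, 16.5 µM, DMSO 1.26% | times = GTP hydrolysis reaction 2 h at 25 °C | measured by = FP, GDP Alexa 633 tracer displaced from anti-GDP antibody, 620/688 nm | evaluation = percent inhibition of Arfgap1-stimulated GTP hydrolysis | replication = single well per compound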
NR1D1 modulator: Rev-erb alpha (human) modulation; P20393; Rev-erbα–FITC-DNA binding, fluorescence polarization, 90 min; activity, % at 10 µM; 0.79% of 370,000 active;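 active = activity above about 14%, limit read from the data; passing the limit was not always enough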;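 note: 0% = DMSO wells with 35 nM protein and 100% = DMSO wells with 750 nM protein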
Target sequence (P20393 whole entry, looked up): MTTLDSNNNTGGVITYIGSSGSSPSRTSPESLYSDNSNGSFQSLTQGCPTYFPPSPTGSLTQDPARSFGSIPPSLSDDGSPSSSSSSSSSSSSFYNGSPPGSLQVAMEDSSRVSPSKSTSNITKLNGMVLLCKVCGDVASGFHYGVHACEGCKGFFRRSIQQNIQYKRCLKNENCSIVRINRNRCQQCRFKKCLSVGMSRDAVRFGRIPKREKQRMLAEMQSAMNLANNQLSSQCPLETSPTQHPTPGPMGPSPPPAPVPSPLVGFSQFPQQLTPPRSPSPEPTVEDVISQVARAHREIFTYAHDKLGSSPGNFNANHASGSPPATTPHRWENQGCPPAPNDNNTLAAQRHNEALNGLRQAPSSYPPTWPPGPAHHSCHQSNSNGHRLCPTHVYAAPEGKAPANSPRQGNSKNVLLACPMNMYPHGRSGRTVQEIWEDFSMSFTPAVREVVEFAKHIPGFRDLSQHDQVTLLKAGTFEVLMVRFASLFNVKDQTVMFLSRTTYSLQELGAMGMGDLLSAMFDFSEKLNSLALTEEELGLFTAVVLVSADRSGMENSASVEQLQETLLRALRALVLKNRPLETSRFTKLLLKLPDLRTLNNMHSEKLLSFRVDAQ
MsrA act: activates bovine MsrA enzyme | purified bovine MsrA, absorbance read-out | activation, % at 10.6 µM | 0.3% of 360,000 active | AID 602163; in the data active = activation above about 7.5%;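 note: 0% = vehicle and 100% = reference activator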
ASAP1 inh: ASAP1 ArfGAP inhibition. Q9ULH1. ASAP1-stimulated ARF1 GTP hydrolysis, GDP FP detection. inhibition, % at 16.5 µM. 0.19% of 360,000 active; in the data active = inhibition above about 25%;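 note: 0% = vehicle with enzyme and substrate and 100% = no enzyme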
sPLA2-III inh: Inhibits HGIII-sPLA2 liposome hydrolysis, primary screen; QFRET BODIPY PC-A2 liposome hydrolysis, fluorescence; 0.56% of 370,000 active; AID 743126; Q9NZ20; inhibition, % at 12.2 µM;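 active = inhibition above mean plus 3 SD of compounds lying within the high and low control bounds, cut at about 19% in these data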;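 note: 0% = median of test compound wells and 100% = no enzyme DMSO wells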
MsrA inh: bovine MsrA inhibition. AID 651718. inhibition, % at 15.5 µM. purified bovine MsrA, absorbance read-out. 0.75% of 360,000 active;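 note: 0% = vehicle wells with enzyme and 100% = reference inhibitor wells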
MsrA inh confirm: bovine MsrA inhibition, confirmed; shares compounds with MsrA inh; purified bovine MsrA, absorbance read-out; inhibition, % at 15.5 µM; 41% of 2,300 active;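 note: coupled to thioredoxin reductase with NADPH and selenocystamine and DMSO as substrate; 0% = vehicle only and 100% = full effect of reference inhibitor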
The depositor's hits bear a star; · = no result shown. Cut-off read from the data, not from the text of the source, unless noted: active = inhibition above about 4.5%; inactive = the rest.

SMILES	ARFGAP1 inhibitor	NR1D1 modulator	MsrA act	ASAP1 inh	sPLA2-III inh	MsrA inh	MsrA inh confirm
O=C(NC1CCCCN(Cc2cccc(C(F)(F)F)c2)C1=O)c1ccc(-c2ccccc2)cc1 (centres undefined)	·	-1.6	·	·	3.1	·	·
CC1=C(c2ccc(F)cc2)[N+](=O)C(C)(C)N1[O-]	4.1	0.1	-11.4	-9.5	2.3	4.8*	0.2
Cc1sc(NC(=O)c2ccccc2)c(C(=O)c2ccccc2)c1C	8.7	-0.1	-3.0	2.0	2.2	0.6	·
C[C@H]1C2CC(OC(=O)Nc3cccc(Cl)c3)C(C2)[C@H]2CCCCN21 (some centres undefined)	·	2.7	·	·	14.1	·	·
Cc1c[nH]c2cccc(-c3ccc4c(c3)OCO4)c12	·	5.3	·	·	2.8	·	·
COC(=O)c1[nH]c2c(c1C(=O)OC)CCc1ccccc1-2	-0.6	1.0	5.2	9.0	-1.2	5.6*	1.3
Nc1nonc1-c1nc2ccccc2n1CC(=O)N/N=C/c1ccc(-c2cccc(C(=O)O)c2)o1	-8.9	-11.4	-4.9	-2.9	-32.7	5.7*	6.3*
CCCCCOC(=O)CCN1C(=O)/C(=C2\SC(=S)N(CCC(=O)OCCCCC)C2=O)SC1=S	5.9	8.6	-3.1	-10.7	5.8	-0.9	·
CCC1S/C(=N/N=C/c2cccs2)NC1=O (centres undefined)	-2.1	3.9	-7.5	7.5	-2.6	6.2*	5.5*
COc1ccccc1S(=O)(=O)N(C)C[C@H]1Oc2cc(Br)ccc2S(=O)(=O)N([C@H](C)CO)C[C@H]1C	12.0	-11.2	·	3.0	-25.5	5.6*	0.5
O=C([C@@H]1C[C@H]1c1ccccc1)N1CC[C@H]2[C@H](CCCN2Cc2ccc(F)cc2)C1	·	-3.8	·	·	6.3	·	·
CCC(C(=O)OC)n1cnc2scc(-c3ccc(C)c(C)c3)c2c1=O (centres undefined)	-0.2	-9.4	-1.9	6.8	-4.5	7.5*	5.3*
CCOC(=O)/C(C#N)=C/c1cn(CCC(=O)O)nc1-c1ccc(OC)cc1	14.1	-1.4	-5.3	5.3	2.1	5.0*	2.3
Cc1nc2ccc(S(=O)(=O)NCC(=O)NCc3cccs3)cc2s1	·	0.5	·	·	11.5	·	·
CC(C)(CO)[C@@H](O)C(=O)NCCCC(=O)O	·	4.5	·	·	·	·	·
O=C(N/N=C\c1cn(-c2ccccc2)nc1-c1ccccc1)c1ccc(Br)o1	3.7	1.1	-10.9	-11.9	-11.5	6.4*	2.5
COC(=O)Cn1c2ccccc2c2nc3ccccc3nc21	9.3	2.8	-4.0	1.2	6.7	6.7*	5.3*
COC[C@H]1CCCN1c1cccc2c1S(=O)(=O)N(C1CC1)CC[C@@H](C)O2	·	-1.4	·	·	5.5	·	·
CC(C)(C)c1ccc(-c2nnc(SCc3ccccc3)n2Cc2ccco2)cc1	·	-2.5	·	·	-6.5	·	·
CC1S/C(=N/N=C/c2cccs2)NC1=O (centres undefined)	-4.1	-5.8	-5.0	-2.3	-4.0	5.0*	4.4
NS(=O)(=O)c1ccc(NC(=O)/C=C/c2cccs2)cc1	1.6	2.2	-10.6	3.4	-8.4	8.2*	5.1*
CC1(C)OC(=O)C(=NNc2ccc(C(=O)O)cc2)C(=O)O1	-1.5	-0.5	-4.8	12.2	17.5	4.8*	2.2
COc1ccc2c(c1)c(C(=O)N/N=C/c1ccc(O)c(O)c1)c(C)n2C	0.3	0.4	-9.9	14.9	12.1	5.5*	4.5
O=C(Cn1cnc2ccccc2c1=O)Nc1ccc2c(c1)OCCO2	4.8	-4.4	4.5	10.0	-2.3	-1.1	·
NC(=O)N/N=C/c1ccc(-c2ccc(S(=O)(=O)Nc3ncccn3)cc2)o1	1.2	-2.9	-1.5	-3.7	3.0	5.7*	6.4*
SMILES	ARFGAP1 inhibitor	NR1D1 modulator	MsrA act	ASAP1 inh	sPLA2-III inh	MsrA inh	MsrA inh confirm
COc1cc(/C=C/C(=O)Nc2ccncc2)cc(OC)c1OC	-0.8	0.3	-3.0	-6.6	6.7	4.7*	2.7
C/C(=N\NC(=O)CSc1nnc(-c2ccccc2)n1-c1ccc(C)cc1)c1ccc(-c2ccccc2)cc1	·	-14.5	·	·	2.5	·	·
CCOC(=O)Cc1csc(NC(=O)/C=C/c2ccco2)n1	1.8	0.8	-7.0	7.0	6.4	7.8*	4.6*
O=C(Nc1nc2ccccc2s1)c1ccc(N2CCCCC2)c([N+](=O)[O-])c1	5.2	-0.1	-0.9	8.6	-4.3	4.7*	2.4
O=C(Nc1nccs1)c1cnc2sccn2c1=O	1.9	-6.4	-10.1	-4.6	-6.1	5.8*	5.7*
Clc1cccc(Cc2c(-c3cccc(Br)c3)nc3ccc(Br)cn23)c1	4.5	19.6	-2.3	-6.8	-23.9	-0.6	·
CCCn1cnc2scc(-c3ccc(C)c(C)c3)c2c1=O	3.1	-0.1	-3.9	-5.7	-0.7	8.6*	6.5*
COC(=O)[C@]12C[C@H](CC(=O)NCCCCc3ccccc3)C(=O)N(Cc3ccc(Cl)cc3Cl)C1=C[C@H](C(C)(C)C)O[C@@H]2C	·	3.8	·	·	-0.1	·	·
O=Cc1ccc(-c2cccc(C(=O)O)c2)o1	0.1	-4.1	-3.0	-0.8	1.9	4.7*	2.3
COc1ccc(/C=C2/SC(=O)N(CCNC(=O)C3CCCN3C(=O)c3cccs3)C2=O)cc1 (centres undefined)	12.1	-2.9	-4.5	11.7	-3.2	5.6*	4.1
COc1cccc2sc(NN)nc12	6.4	-9.4	-4.3	-4.4	12.4	0.8	·
Clc1cc(Br)ccc1OCCN1CCOCC1	1.5	0.9	-8.6	-5.2	3.5	-1.0	·
COc1ccc(NC(=S)c2ccccc2)cc1	6.1	3.9	-1.2	-0.7	3.5	-0.5	·
CN(Cc1ccccc1)C(=O)c1csc([C@H]2C[C@H](O)[C@@H](CO)O2)n1	12.4	-5.4	-1.1	8.5	1.3	-0.8	·
COC(=O)c1ccc(NC(=O)CSc2nnc(COc3ccc4c(c3)CCCC4)o2)cc1	-3.2	3.6	-5.2	-4.8	-1.8	-0.5	·
O=C(O)CCN1C(=O)/C(=C/c2ccc(F)cc2F)SC1=S	·	0.9	·	·	-5.8	·	·
CSc1cccc(NC(=O)OC2CCCCCCCCCCC2)c1	-0.2	-0.4	-0.9	2.1	-3.4	-0.5	·
Cc1ccc(-n2cccc2/C=C2/C(=N)N3C(=NC2=O)SN=C3S(C)(=O)=O)cc1Cl	-5.0	-7.7	-5.6	-5.5	-9.3	1.4	·
Cc1c(C(=O)O)cccc1-c1ccc(C=O)o1	13.8	3.1	-6.2	2.3	6.0	5.0*	2.6
Cc1c([N+](=O)[O-])cc(C(=O)N2CCOCC2)cc1[N+](=O)[O-]	-12.4	2.5	-5.5	-8.1	5.1	-0.5	·
CCCC[C@@H]1C(=O)N2N=Cc3cscc3[C@H]2N2N=Cc3cscc3[C@@H]12	·	1.4	·	·	-0.5	·	·
Fc1ccc(CC2CCN(c3ncnc4sccc34)CC2)cc1	·	7.6	·	·	-15.9	·	·
CN(Cc1ccccc1)C(=O)c1ccc(NC(=O)Cc2ccc(NC(=O)C3CCN(S(=O)(=O)c4cccc([N+](=O)[O-])c4)CC3)cc2)cc1	1.8	8.4	-2.4	9.2	-18.9	0.5	·
O=C1OC(c2ccc(Cl)cc2)=N/C1=C\C=C\c1ccco1	0.1	-0.8	-0.3	7.3	-2.8	4.7*	4.3
